Experimental findings from ChEMBL document CHEMBL3627606, “Development of Novel, CNS Penetrant Positive Allosteric Modulators for the Metabotropic Glutamate Receptor Subtype 1 (mGlu1), Based on an N-(3-Chloro-4-(1,3-dioxoisoindolin-2-yl)phenyl)-3-methylfuran-2-carboxamide Scaffold, That Potentiate Wild Type and Mutant mGlu1 Receptors Found in …” (J Med Chem, 2015) are described below.

One data set concerns the target Cytochrome P450 3A4 (Homo sapiens, UniProt P08684). The data set can be described thus: Inhibition of CYP3A4 in human liver microsomes by LC-MS/MS analysis. The format is ADME. On the technique in general: Liver microsomes are vesicles of endoplasmic reticulum, rich in cytochrome P450 enzymes.
Data set [1] in a line: Plasma clearance in Sprague-Dawley rat at 0.2 mg/kg, iv by LC-MS/MS analysis.
Data set [2] has as its system Mus musculus. The data set is described as follows: Toxicity in C57BL/6 mouse assessed as seizure activity at 100 mg/kg, ip administered as single dose measured for 3 hrs. The format is organism-based. Particulars: in vivo. The method in brief:
(§1)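 Male C57Bl/6 mice (25−30 g) dosed ip in 10% Tween 80 at 10 mL/kg: the mGlu5 ago-PAM at 1 or 3 mg/kg, the mGlu1 PAMs at 100 mg/kg. Behaviour was monitored continuously for 3 h and scored on a modified Racine scale (0−5).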

The test system of data set [3] is Plasma. The data set can be described thus: Fraction unbound in rat plasma. Format: ADME, cell-free.
The target of another data set is Cytochrome P450 2D6 (Homo sapiens, UniProt P10635). The data set is described as follows: Inhibition of CYP2D6 in human liver microsomes by LC-MS/MS analysis. The format is ADME.
The subject of data set [4] is Plasma. The data set can be described thus: Fraction unbound in human plasma. Format: ADME, cell-free.
The nature of data set [5]: Ratio of drug level in brain to plasma of Sprague-Dawley rat at 0.2 mg/kg, iv after 0.25 hrs by LC-MS/MS analysis. Particulars: read-out: BPR.
A further data set concerns Rattus norvegicus. The data set is described as follows: Volume of distribution at steady state in Sprague-Dawley rat at 0.2 mg/kg, iv by LC-MS/MS analysis. Particulars: in vivo.
Data set [6] is described as follows: Half life in Sprague-Dawley rat at 0.2 mg/kg, iv by LC-MS/MS analysis. Particulars: in vivo.
Data set [7] is described as follows: Plasma concentration in Sprague-Dawley rat at 0.2 mg/kg, iv after 0.25 hrs by LC-MS/MS analysis.
The nature of data set [8]: Mean residence time in Sprague-Dawley rat at 0.2 mg/kg, iv by LC-MS/MS analysis. Particulars: in vivo.
Data set [9] is described as follows: Drug concentration in Sprague-Dawley rat brain at 0.2 mg/kg, iv after 0.25 hrs by LC-MS/MS analysis. Particulars: read-out: Drug uptake.
Data set [10] addresses T1, Metabotropic glutamate receptor 1 (Homo sapiens, UniProt Q13255). The data set is described as follows: Positive allosteric modulation of human mGlu1 receptor in HEK293 cells assessed as potentiation of glutamate-induced calcium mobiliztion at 10 uM by Fluo-4AM dye based fluorescence analysis. Format: functional, cell-based.
Target sequence in this assay (Q13255 19-1194 limits assumed): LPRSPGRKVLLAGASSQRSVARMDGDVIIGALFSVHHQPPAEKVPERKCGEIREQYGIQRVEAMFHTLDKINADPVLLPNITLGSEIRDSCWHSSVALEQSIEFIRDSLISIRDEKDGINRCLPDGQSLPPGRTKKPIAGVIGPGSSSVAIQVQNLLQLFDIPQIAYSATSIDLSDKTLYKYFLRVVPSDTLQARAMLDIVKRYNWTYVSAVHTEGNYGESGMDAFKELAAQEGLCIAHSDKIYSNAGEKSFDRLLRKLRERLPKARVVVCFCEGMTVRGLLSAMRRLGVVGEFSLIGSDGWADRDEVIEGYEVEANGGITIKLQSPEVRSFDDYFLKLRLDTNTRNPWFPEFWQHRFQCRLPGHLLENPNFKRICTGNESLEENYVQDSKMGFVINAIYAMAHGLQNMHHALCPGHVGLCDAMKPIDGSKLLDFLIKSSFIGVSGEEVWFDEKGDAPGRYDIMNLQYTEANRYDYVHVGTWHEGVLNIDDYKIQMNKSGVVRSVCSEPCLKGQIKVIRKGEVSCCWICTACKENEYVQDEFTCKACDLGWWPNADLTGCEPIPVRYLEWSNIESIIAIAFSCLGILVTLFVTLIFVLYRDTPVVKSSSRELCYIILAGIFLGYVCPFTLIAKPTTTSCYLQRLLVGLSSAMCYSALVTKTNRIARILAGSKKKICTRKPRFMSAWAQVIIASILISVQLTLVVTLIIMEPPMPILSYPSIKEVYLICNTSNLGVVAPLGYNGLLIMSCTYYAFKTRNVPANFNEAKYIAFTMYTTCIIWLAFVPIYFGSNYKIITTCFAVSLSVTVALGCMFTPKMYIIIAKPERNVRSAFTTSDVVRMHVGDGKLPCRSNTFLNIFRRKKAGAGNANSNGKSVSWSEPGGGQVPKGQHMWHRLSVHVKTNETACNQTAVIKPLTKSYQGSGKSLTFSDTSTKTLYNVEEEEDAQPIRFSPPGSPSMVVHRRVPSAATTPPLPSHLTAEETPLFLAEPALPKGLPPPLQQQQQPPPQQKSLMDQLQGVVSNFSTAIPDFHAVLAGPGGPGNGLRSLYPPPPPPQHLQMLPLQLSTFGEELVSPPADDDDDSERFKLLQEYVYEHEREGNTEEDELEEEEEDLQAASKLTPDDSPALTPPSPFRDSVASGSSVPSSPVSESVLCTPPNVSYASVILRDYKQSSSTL
The target of data set [11] is T2, Metabotropic glutamate receptor 4 (Homo sapiens, UniProt Q14833). The data set can be described thus: Positive allosteric modulation of human mGlu4 receptor assessed as potentiation of glutamate-induced calcium mobiliztion by cell based assay. The note with it: read-out: EC50. The format is functional.
In data set [12] the target is Metabotropic glutamate receptor 1 (Rattus norvegicus, UniProt P23385). The data set is described as follows: Positive allosteric modulation of rat mGlu1 receptor assessed as potentiation of glutamate-induced calcium mobiliztion by cell based assay. Format: functional. The method in brief:
(§2)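 Rat mGlu1 WT calcium mobilization concentration-response curves. EC50 and % Glu Max were derived from the curves.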

In data set [13] the target is Metabotropic glutamate receptor 3 (Homo sapiens) (UniProt Q14832). The data set is described as follows: Positive allosteric modulation of mGlu3 receptor (unknown origin) assessed as potentiation of glutamate-induced response by cell-based assay. The method in brief:
(§3)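 Selectivity counterscreen at the other mGlu subtypes using the standard fold-shift paradigm. Compound was tested at 10 μM against the glutamate concentration-response curve, and the shift of that curve was read.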

For a further data set, the system named is Brain. The data set can be described thus: Drug concentration in C57BL/6 mouse brain at 100 mg/kg, ip administered as single dose. Format: ADME, organism-based. Particulars: in vivo, read-out: Drug uptake.
Data set [14] is described as follows: Intrinsic clearance in human liver microsomes at 1 uM by LC-MS/MS analysis. The format is ADME. Particulars: read-out: CLH.
Data set [15] concerns the target Metabotropic glutamate receptor 1 (Rattus norvegicus) (UniProt P23385). The data set can be described thus: Positive allosteric modulation of rat mGlu1 receptor assessed as potentiation of glutamate-induced calcium mobiliztion by cell based assay relative to glutamate. The format is functional. The method in brief:
as §2

The target in data set [16] is T1, Metabotropic glutamate receptor 1. The data set can be described thus: Positive allosteric modulation of human mGlu1 receptor in HEK293 cells assessed as potentiation of glutamate-induced calcium mobiliztion by Fluo-4AM dye based fluorescence analysis. The format is functional, cell-based. Particulars: read-out: EC50.
Data set [17] has as its system Plasma. The data set is described as follows: Metabolic stability in human plasma. The format is ADME, cell-free. The method in brief:
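Compound incubated at 10 μM in rat or human plasma at 37 °C. Samples taken at 0 and 4 h were analysed by mass spectrometry for parent and metabolites.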

The target of data set [18] is T2, Metabotropic glutamate receptor 4. The data set is described as follows: Positive allosteric modulation of human mGlu4 receptor assessed as potentiation of glutamate-induced calcium mobiliztion by cell based assay relative to PHCCC.
The target in data set [19] is Metabotropic glutamate receptor 8 (Homo sapiens) (UniProt O00222). The data set can be described thus: Positive allosteric modulation of mGlu8 receptor (unknown origin) assessed as potentiation of glutamate-induced response by cell-based assay. The method in brief: as §3
The target in data set [20] is T1, Metabotropic glutamate receptor 1. The data set can be described thus: Positive allosteric modulation of human mGlu1 receptor in HEK293 cells assessed as potentiation of glutamate-induced calcium mobiliztion by Fluo-4AM dye based fluorescence analysis relative to glutamate. Format: functional, cell-based.
Target sequence in this assay (Q13255 19-1194 limits assumed): as above
Data set [21] addresses Metabotropic glutamate receptor 2 (Homo sapiens) (UniProt Q14416). The data set is described as follows: Positive allosteric modulation of mGlu2 receptor (unknown origin) assessed as potentiation of glutamate-induced response by cell-based assay. The method in brief:
as §3

For another data set, the target named is Cytochrome P450 2C9 (Homo sapiens, UniProt P11712). The data set can be described thus: Inhibition of CYP2C9 in human liver microsomes by LC-MS/MS analysis. Format: ADME.
The target in data set [22] is T1, Metabotropic glutamate receptor 1. The data set can be described thus: Agonist activity at human mGlu1 receptor in HEK293 cells assessed as calcium mobilization at 10 uM by Fluo-4AM dye based fluorescence analysis. The format is functional, cell-based. (Calcium flux is commonly read through the fluorescence of an indicator in the cells.)
Target sequence in this assay (Q13255 19-1194 limits assumed): as above
Data set [23] has as its target Metabotropic glutamate receptor 5 (Homo sapiens) (UniProt P41594). The data set can be described thus: Positive allosteric modulation of mGlu5 receptor (unknown origin) assessed as potentiation of glutamate-induced response by cell-based assay. The method in brief: as §3
For data set [24], the target named is Metabotropic glutamate receptor 7 (Homo sapiens) (UniProt Q14831). The data set can be described thus: Positive allosteric modulation of mGlu7 receptor (unknown origin) assessed as potentiation of glutamate-induced response by cell-based assay. The method in brief: as §3
The target in a further data set is T3, Cytochrome P450 1A2 (Homo sapiens, UniProt P05177).
T3 sequence (P05177 whole entry): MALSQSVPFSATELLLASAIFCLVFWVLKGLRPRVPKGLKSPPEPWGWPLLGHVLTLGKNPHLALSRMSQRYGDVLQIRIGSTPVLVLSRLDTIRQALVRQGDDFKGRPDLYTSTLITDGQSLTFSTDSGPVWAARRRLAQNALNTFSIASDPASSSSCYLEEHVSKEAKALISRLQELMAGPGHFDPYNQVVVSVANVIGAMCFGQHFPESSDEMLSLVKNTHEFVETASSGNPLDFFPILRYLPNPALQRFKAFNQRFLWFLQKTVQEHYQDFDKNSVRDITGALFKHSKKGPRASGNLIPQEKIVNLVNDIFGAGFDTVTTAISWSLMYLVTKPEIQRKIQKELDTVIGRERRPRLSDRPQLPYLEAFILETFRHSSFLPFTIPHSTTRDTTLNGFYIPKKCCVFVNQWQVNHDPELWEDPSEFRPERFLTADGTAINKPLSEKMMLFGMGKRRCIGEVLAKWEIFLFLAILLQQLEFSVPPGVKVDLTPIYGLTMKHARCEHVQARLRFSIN
The data set can be described thus: Inhibition of CYP1A2 in human liver microsomes by LC-MS/MS analysis. Format: ADME.

For data set [25], the target named is Metabotropic glutamate receptor 6 (Homo sapiens) (UniProt O15303). The data set can be described thus: Positive allosteric modulation of mGlu6 receptor (unknown origin) assessed as potentiation of glutamate-induced response by cell-based assay. The method in brief:
as §3

Data set [26] has as its system Mus musculus. The data set can be described thus: Toxicity in C57BL/6 mouse assessed as seizure activity at 1 or 3 mg/kg, ip administered as single dose measured after 5 mins. Particulars: in vivo.
Data set [27] has as its system Mus musculus. The data set is described as follows: Toxicity in C57BL/6 mouse assessed as seizure activity at 1 mg/kg, ip administered as single dose measured after 5 mins. The format is organism-based. The note with it: in vivo. The method in brief:
as §1

In general, IC50 refers to the concentration at which inhibition is half-maximal. Lower therefore signals greater potency in that assay. The term clearance denotes a measure of how efficiently the substance is removed, as volume per time. Lower therefore signals a low capacity for elimination. For orientation: Vdss means a proportionality between amount in the body and measured concentration, not a real space. A higher Vdss goes with wide distribution into tissue. As a reminder, the half-life is the time in which the quantity being followed falls by half. As a reminder, the MRT is the average time that molecules of a dose stay in the body. One may read the EC50 as the midpoint of the concentration-response curve.

The structures appear in SMILES notation. Where only a bound is given, the exact number is not on record here.

T2 sequence (Q14833 whole entry): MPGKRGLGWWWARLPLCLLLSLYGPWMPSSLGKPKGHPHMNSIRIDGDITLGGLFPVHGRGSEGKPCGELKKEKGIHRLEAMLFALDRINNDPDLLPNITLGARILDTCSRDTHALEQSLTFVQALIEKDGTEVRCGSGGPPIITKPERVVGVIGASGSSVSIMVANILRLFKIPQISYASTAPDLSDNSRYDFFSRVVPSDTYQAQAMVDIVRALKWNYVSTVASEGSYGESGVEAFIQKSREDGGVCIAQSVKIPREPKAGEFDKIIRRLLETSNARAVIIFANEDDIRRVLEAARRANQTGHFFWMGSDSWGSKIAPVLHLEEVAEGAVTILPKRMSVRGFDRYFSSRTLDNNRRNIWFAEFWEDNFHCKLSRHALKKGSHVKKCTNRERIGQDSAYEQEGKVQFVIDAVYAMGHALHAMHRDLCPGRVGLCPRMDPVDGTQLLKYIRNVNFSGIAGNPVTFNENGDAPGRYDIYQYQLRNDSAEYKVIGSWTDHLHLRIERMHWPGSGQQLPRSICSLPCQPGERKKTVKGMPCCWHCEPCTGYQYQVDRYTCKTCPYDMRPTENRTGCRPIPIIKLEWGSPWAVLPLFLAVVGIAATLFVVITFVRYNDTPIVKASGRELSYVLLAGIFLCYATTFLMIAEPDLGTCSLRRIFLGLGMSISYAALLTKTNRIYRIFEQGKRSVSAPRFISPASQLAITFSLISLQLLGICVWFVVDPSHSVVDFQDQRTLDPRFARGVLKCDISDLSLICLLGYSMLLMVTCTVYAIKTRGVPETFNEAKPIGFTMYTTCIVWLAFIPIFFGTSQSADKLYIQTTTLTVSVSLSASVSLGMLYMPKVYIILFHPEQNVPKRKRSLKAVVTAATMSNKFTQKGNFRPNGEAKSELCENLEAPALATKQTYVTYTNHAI
Chain of Cytochrome P450 3A4 (P08684 whole entry): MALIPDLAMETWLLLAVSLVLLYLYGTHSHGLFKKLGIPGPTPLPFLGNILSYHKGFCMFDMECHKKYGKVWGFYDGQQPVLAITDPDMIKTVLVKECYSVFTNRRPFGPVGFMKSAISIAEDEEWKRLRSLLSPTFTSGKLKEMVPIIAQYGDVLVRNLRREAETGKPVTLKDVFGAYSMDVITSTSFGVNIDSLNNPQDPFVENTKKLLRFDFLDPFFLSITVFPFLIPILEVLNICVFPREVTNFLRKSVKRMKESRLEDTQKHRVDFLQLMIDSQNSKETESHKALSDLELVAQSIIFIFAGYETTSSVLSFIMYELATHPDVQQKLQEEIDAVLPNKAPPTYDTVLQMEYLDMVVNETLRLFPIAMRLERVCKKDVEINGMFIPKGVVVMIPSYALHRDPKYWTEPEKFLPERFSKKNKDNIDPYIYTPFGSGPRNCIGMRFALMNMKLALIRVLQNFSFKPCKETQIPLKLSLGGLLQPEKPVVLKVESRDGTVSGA
Chain of Cytochrome P450 2D6 (P10635 whole entry): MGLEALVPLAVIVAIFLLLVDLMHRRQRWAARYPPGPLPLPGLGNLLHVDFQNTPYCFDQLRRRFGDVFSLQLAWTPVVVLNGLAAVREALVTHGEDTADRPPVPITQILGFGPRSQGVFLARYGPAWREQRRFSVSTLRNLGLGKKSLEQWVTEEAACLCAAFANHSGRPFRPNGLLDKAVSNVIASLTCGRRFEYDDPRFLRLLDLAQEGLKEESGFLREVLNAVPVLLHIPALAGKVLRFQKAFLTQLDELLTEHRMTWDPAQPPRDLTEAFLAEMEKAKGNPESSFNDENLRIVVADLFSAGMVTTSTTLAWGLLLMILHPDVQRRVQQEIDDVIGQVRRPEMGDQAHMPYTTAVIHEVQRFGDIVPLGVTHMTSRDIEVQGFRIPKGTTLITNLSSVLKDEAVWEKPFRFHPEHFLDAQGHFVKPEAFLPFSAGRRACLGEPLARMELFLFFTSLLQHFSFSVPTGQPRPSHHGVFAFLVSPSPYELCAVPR
Chain of Metabotropic glutamate receptor 7 (Homo sapiens) (Q14831 whole entry): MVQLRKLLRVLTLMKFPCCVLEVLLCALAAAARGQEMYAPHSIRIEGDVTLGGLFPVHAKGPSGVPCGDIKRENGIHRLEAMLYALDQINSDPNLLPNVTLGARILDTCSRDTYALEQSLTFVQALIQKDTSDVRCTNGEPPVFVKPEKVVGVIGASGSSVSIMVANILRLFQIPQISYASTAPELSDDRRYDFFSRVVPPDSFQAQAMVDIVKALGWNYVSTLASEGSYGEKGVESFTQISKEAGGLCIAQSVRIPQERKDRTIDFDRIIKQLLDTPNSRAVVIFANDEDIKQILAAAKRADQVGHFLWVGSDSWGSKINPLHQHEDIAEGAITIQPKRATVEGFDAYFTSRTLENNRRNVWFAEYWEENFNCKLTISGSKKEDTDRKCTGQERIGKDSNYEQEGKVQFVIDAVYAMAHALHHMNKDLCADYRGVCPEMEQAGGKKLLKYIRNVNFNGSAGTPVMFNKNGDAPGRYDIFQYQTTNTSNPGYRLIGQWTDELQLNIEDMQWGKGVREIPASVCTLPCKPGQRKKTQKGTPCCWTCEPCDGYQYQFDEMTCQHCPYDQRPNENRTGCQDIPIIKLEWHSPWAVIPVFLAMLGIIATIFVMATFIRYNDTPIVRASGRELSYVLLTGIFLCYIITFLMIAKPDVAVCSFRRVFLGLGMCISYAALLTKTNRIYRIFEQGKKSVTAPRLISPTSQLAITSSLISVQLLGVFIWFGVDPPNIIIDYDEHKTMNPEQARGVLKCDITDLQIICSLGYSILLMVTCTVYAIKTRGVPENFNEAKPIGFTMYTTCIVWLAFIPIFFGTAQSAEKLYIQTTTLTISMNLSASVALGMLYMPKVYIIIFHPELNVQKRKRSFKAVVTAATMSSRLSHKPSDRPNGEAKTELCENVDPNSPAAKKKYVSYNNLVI
Chain of Cytochrome P450 2C9 (P11712 whole entry): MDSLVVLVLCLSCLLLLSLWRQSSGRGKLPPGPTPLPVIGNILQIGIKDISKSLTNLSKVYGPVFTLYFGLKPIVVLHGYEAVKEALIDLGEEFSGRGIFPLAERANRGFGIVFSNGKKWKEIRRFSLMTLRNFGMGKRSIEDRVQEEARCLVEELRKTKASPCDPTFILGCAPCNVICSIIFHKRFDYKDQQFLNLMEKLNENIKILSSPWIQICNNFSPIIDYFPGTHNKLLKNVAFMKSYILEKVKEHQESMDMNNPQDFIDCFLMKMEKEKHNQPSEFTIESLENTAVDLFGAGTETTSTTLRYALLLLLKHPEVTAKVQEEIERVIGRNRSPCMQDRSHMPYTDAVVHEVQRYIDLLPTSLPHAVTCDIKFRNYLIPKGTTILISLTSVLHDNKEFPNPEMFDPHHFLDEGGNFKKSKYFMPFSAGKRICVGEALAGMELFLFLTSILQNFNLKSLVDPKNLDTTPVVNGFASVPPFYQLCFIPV

As to `O=C(Nc1nc(C(F)(F)F)co1)C1c2ccccc2Oc2ccccc21`, the IC50 at Cytochrome P450 3A4 and against Cytochrome P450 2D6 was > 30 µM in each case. In data set [1], this compound showed a clearance of 35 mL/min/kg. For the same compound, the Activity result in the data set on Mus musculus [2] was “Non-toxic”. For the same compound, the Fu in the data set with Plasma [3] turned out to be 0.003; in the data set with Plasma [4], 0.014. Moreover, the Kp at 0.25 h in data set [5] was found to be 0.29. In addition, the Vdss with Rattus norvegicus is 1.34 L/kg. The compound also displayed a half-life in data set [6] of 54 min. In addition, the figures for the concentration at 0.25 h in [7] and in [9] were 276 ng/mL and 81 ng/mL, respectively. The MRT in data set [8] is 50 min.
`Cc1ccoc1C(=O)Nc1ccc(N2C(=O)c3ccncc3C2=O)c(Cl)c1`: the IC50 at Cytochrome P450 3A4, at Cytochrome P450 2D6, against Cytochrome P450 2C9 and on Cytochrome P450 1A2 was > 30 µM throughout. Moreover, the fold change (FC) is 10.9 in data set [10]; < 2 in data set [13]; < 2 in [19]; < 2 in [21]; < 2 in data set [23]; < 2 in data set [24]. In [25], the fold change (FC) was < 2. This compound also gave a clearance in [1] of 382 mL/min/kg. The figures for the EC50 in data set [11], in data set [12] and in data set [16] were > 10 µM, 0.113 µM and 0.0988 µM, respectively. In addition, the Activity entry in the data set with Mus musculus [2] is “Non-toxic”; in data set [22], < 20%. In addition, the concentration with Brain is 2520 nM. For the same compound, in data set [14], the CLint scaled at 1 µM came to 167 mL/min/kg. Besides, the figures for the %max in data set [15], in data set [18] and in [20] were 115%, 18% and 94%, respectively. The Fu in the data set on Plasma [3] stood at 0.03. Besides, the Stability entry in the data set on Plasma [17] is reported as “Unstable”. Besides, the Kp at 0.25 h in data set [5] amounted to 2.81. Besides, the Vdss in the data set with Rattus norvegicus came out at 3 L/kg. The half-life in data set [6] was determined as 5.38 min. For the same compound, the concentration at 0.25 h in data set [7] was 12.5 ng/mL; in data set [9] it was 35.2 ng/mL. The compound also showed an MRT in [8] of 7.85 min.
For the compound `C[C@@H](NC(=O)c1ccc(C#Cc2cccc(F)c2)cn1)C(C)(C)O`, the Activity entry with Mus musculus [26] and with Mus musculus [27] was “Toxic” each time.
